# Results taken from ChEMBL document CHEMBL5058577, “EUbOPEN Chemogenomics Library 2 (Multiplex)” (2022).
# Test system: U2OS
# Assay: Multiplex assay against U2OS
# Assay type: toxicity, cell-based
# Settings: human
# How it was run: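 Imaging took place on a CQ1 microscope at 37°C and 5% CO2 once compound had been added to live cells stained at seeding with Hoechst33342, BioTracker Green Microtubule Cytoskeleton Dye, MitoTracker Red and Annexin V Alexa Fluor 680. CellPathfinder machine-learning gating classed cells as Hoechst high-intensity objects or normal cells, classed normal cells as having healthy, pyknosed or fragmented nuclei, and classed pyknosed cells as mitotic or apoptotic. Tubulin, mitochondrial-mass and membrane-permeability phenotypes are per cents of the healthy-nucleus cells.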
# [1] = 12 h, 1 µM, compound concentration 1 uM, replicate 1
# [2] = 12 h, 1 µM, compound concentration 1 uM, replicate 2
# [3] = 12 h, 10 µM, compound concentration 10 uM, replicate 1
# [4] = 12 h, 10 µM, compound concentration 10 uM, replicate 2
# [5] = 24 h, 1 µM, compound concentration 1 uM, replicate 1
# [6] = 24 h, 1 µM, compound concentration 1 uM, replicate 2
# [7] = 24 h, 10 µM, compound concentration 10 uM, replicate 1
# [8] = 24 h, 10 µM, compound concentration 10 uM, replicate 2
# [9] = 48 h, 1 µM, compound concentration 1 uM, replicate 1
# [10] = 48 h, 1 µM, compound concentration 1 uM, replicate 2
# [11] = 48 h, 10 µM, compound concentration 10 uM, replicate 1
# [12] = 48 h, 10 µM, compound concentration 10 uM, replicate 2
smiles,measurement,setting,value
CCCOc1ccc2[nH]cc(C3=CCNCC3)c2n1.Cl,Population Apoptotic (%),[1],80%
same,Population Fragmented Nuclei (%),[1],31%
same,Population Healthy Nuclei (%),[1],58%
same,Population Hoechst High Intensity Objects (%),[1],2%
same,Population Membrane Permeable-Phenotype (%),[1],2%
same,Population Mitochondria Different-Phenotype (%),[1],1%
same,Population Mitotic Cells (%),[1],19%
same,Population Normal (%),[1],97%
same,Population Pyknosed Nuclei (%),[1],9%
same,Population Tubulin-Different-Phenotype (%),[1],1%
same,Total Cell Count,[1],218
same,Population Apoptotic (%),[2],87%
same,Population Fragmented Nuclei (%),[2],13%
same,Population Healthy Nuclei (%),[2],78%
same,Population Hoechst High Intensity Objects (%),[2],1%
same,Population Membrane Permeable-Phenotype (%),[2],11%
same,Population Mitochondria Different-Phenotype (%),[2],7%
same,Population Mitotic Cells (%),[2],12%
same,Population Normal (%),[2],98%
same,Population Pyknosed Nuclei (%),[2],8%
same,Population Tubulin-Different-Phenotype (%),[2],5%
same,Total Cell Count,[2],98
same,Population Apoptotic (%),[3],86%
same,Population Fragmented Nuclei (%),[3],24%
same,Population Healthy Nuclei (%),[3],66%
same,Population Hoechst High Intensity Objects (%),[3],4%
same,Population Membrane Permeable-Phenotype (%),[3],6%
same,Population Mitochondria Different-Phenotype (%),[3],5%
same,Population Mitotic Cells (%),[3],13%
same,Population Normal (%),[3],96%
same,Population Pyknosed Nuclei (%),[3],8%
same,Population Tubulin-Different-Phenotype (%),[3],3%
same,Total Cell Count,[3],275
same,Population Apoptotic (%),[4],60%
same,Population Fragmented Nuclei (%),[4],17%
same,Population Healthy Nuclei (%),[4],74%
same,Population Hoechst High Intensity Objects (%),[4],0%
same,Population Membrane Permeable-Phenotype (%),[4],12%
same,Population Mitotic Cells (%),[4],40%
same,Population Normal (%),[4],100%
same,Population Pyknosed Nuclei (%),[4],7%
same,Population Tubulin-Different-Phenotype (%),[4],6%
same,Total Cell Count,[4],134
same,Population Apoptotic (%),[5],70%
same,Population Fragmented Nuclei (%),[5],27%
same,Population Healthy Nuclei (%),[5],61%
same,Population Hoechst High Intensity Objects (%),[5],1%
same,Population Membrane Permeable-Phenotype (%),[5],6%
same,Population Mitochondria Different-Phenotype (%),[5],1%
same,Population Mitotic Cells (%),[5],29%
same,Population Normal (%),[5],98%
same,Population Pyknosed Nuclei (%),[5],10%
same,Population Tubulin-Different-Phenotype (%),[5],3%
same,Total Cell Count,[5],252
same,Population Apoptotic (%),[6],90%
same,Population Fragmented Nuclei (%),[6],18%
same,Population Healthy Nuclei (%),[6],73%
same,Population Hoechst High Intensity Objects (%),[6],2%
same,Population Membrane Permeable-Phenotype (%),[6],3%
same,Population Mitochondria Different-Phenotype (%),[6],3%
same,Population Mitotic Cells (%),[6],9%
same,Population Normal (%),[6],97%
same,Population Pyknosed Nuclei (%),[6],8%
same,Population Tubulin-Different-Phenotype (%),[6],2%
same,Total Cell Count,[6],138
same,Population Apoptotic (%),[7],92%
same,Population Fragmented Nuclei (%),[7],25%
same,Population Healthy Nuclei (%),[7],66%
same,Population Hoechst High Intensity Objects (%),[7],3%
same,Population Membrane Permeable-Phenotype (%),[7],5%
same,Population Mitochondria Different-Phenotype (%),[7],3%
same,Population Mitotic Cells (%),[7],7%
same,Population Normal (%),[7],96%
same,Population Pyknosed Nuclei (%),[7],8%
same,Population Tubulin-Different-Phenotype (%),[7],3%
same,Total Cell Count,[7],323
same,Population Apoptotic (%),[8],72%
same,Population Fragmented Nuclei (%),[8],14%
same,Population Healthy Nuclei (%),[8],78%
same,Population Hoechst High Intensity Objects (%),[8],0%
same,Population Membrane Permeable-Phenotype (%),[8],11%
same,Population Mitochondria Different-Phenotype (%),[8],2%
same,Population Mitotic Cells (%),[8],27%
same,Population Normal (%),[8],99%
same,Population Pyknosed Nuclei (%),[8],6%
same,Population Tubulin-Different-Phenotype (%),[8],4%
same,Total Cell Count,[8],162
same,Population Apoptotic (%),[9],91%
same,Population Fragmented Nuclei (%),[9],19%
same,Population Healthy Nuclei (%),[9],69%
same,Population Hoechst High Intensity Objects (%),[9],2%
same,Population Membrane Permeable-Phenotype (%),[9],5%
same,Population Mitochondria Different-Phenotype (%),[9],3%
same,Population Mitotic Cells (%),[9],8%
same,Population Normal (%),[9],97%
same,Population Pyknosed Nuclei (%),[9],10%
same,Population Tubulin-Different-Phenotype (%),[9],1%
same,Total Cell Count,[9],350
same,Population Apoptotic (%),[10],75%
same,Population Healthy Nuclei (%),[10],74%
same,Population Membrane Permeable-Phenotype (%),[10],9%
same,Population Mitotic Cells (%),[10],25%
same,Population Pyknosed Nuclei (%),[10],6%
same,Population Tubulin-Different-Phenotype (%),[10],3%
same,Total Cell Count,[10],183
same,Population Apoptotic (%),[11],100%
same,Population Fragmented Nuclei (%),[11],18%
same,Population Healthy Nuclei (%),[11],75%
same,Population Hoechst High Intensity Objects (%),[11],4%
same,Population Membrane Permeable-Phenotype (%),[11],5%
same,Population Mitochondria Different-Phenotype (%),[11],2%
same,Population Mitotic Cells (%),[11],0%
same,Population Normal (%),[11],95%
same,Population Pyknosed Nuclei (%),[11],6%
same,Population Tubulin-Different-Phenotype (%),[11],3%
same,Total Cell Count,[11],423
same,Population Apoptotic (%),[12],94%
same,Population Fragmented Nuclei (%),[12],13%
same,Population Healthy Nuclei (%),[12],78%
same,Population Hoechst High Intensity Objects (%),[12],0%
same,Population Membrane Permeable-Phenotype (%),[12],6%
same,Population Mitochondria Different-Phenotype (%),[12],3%
same,Population Mitotic Cells (%),[12],5%
same,Population Normal (%),[12],99%
same,Population Pyknosed Nuclei (%),[12],7%
same,Total Cell Count,[12],243
